Measured values: ChEMBL document CHEMBL4823251, “Structure-Based Exploration of Selectivity for ATM Inhibitors in Huntington's Disease” (J Med Chem, 2021)
Values after ≈ are worked out from the molar mass of the structure shown.

Key:
[1] = Apparent permeability across apical to basolateral side in MDCK-MDR1 cells after 1 hr by LC-MS/MS analysis; assay type: ADME, cell-based, Canis lupus familiaris; details: dog
Outline: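 MDCKII-MDR1 and wild-type cells seeded at 2 × 10⁵ cells/well on Transwells and cultured 3 days. Test compound at 10 μM in HBSS with 25 mM HEPES, pH 7.4, added apical or basolateral in duplicate. Lucifer yellow used as integrity check; wells above 100 nm/s rejected. Sampled after 1 h at 37 °C and quantified by LC–MS/MS. Papp taken from the apical-to-basal direction.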

[2] = Kinetic solubility of the compound in pH 7.4 PBS buffer incubated for 2 hrs using orbital shaker by LC-UV mass spectrometry; assay type: physicochemical; details: read-out: Kinetic_solubility
Outline: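 Shaken on an orbital shaker for 2 h at room temperature, then filtered. Filtrate analysed by LC-UV with MS confirmation, calibrated against 200 μM and 10 μM DMSO dilutions.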

[3] = target: T1, Serine-protein kinase ATM (Homo sapiens, UniProt Q13315); test: Inhibition of ATM in human U2OS cells assessed as reduction in etoposide-stimulated KAP1 phosphorylation incubated for 60 mins by immunoreactivity assay; assay type: cell-based
T1 sequence (Q13315 whole entry): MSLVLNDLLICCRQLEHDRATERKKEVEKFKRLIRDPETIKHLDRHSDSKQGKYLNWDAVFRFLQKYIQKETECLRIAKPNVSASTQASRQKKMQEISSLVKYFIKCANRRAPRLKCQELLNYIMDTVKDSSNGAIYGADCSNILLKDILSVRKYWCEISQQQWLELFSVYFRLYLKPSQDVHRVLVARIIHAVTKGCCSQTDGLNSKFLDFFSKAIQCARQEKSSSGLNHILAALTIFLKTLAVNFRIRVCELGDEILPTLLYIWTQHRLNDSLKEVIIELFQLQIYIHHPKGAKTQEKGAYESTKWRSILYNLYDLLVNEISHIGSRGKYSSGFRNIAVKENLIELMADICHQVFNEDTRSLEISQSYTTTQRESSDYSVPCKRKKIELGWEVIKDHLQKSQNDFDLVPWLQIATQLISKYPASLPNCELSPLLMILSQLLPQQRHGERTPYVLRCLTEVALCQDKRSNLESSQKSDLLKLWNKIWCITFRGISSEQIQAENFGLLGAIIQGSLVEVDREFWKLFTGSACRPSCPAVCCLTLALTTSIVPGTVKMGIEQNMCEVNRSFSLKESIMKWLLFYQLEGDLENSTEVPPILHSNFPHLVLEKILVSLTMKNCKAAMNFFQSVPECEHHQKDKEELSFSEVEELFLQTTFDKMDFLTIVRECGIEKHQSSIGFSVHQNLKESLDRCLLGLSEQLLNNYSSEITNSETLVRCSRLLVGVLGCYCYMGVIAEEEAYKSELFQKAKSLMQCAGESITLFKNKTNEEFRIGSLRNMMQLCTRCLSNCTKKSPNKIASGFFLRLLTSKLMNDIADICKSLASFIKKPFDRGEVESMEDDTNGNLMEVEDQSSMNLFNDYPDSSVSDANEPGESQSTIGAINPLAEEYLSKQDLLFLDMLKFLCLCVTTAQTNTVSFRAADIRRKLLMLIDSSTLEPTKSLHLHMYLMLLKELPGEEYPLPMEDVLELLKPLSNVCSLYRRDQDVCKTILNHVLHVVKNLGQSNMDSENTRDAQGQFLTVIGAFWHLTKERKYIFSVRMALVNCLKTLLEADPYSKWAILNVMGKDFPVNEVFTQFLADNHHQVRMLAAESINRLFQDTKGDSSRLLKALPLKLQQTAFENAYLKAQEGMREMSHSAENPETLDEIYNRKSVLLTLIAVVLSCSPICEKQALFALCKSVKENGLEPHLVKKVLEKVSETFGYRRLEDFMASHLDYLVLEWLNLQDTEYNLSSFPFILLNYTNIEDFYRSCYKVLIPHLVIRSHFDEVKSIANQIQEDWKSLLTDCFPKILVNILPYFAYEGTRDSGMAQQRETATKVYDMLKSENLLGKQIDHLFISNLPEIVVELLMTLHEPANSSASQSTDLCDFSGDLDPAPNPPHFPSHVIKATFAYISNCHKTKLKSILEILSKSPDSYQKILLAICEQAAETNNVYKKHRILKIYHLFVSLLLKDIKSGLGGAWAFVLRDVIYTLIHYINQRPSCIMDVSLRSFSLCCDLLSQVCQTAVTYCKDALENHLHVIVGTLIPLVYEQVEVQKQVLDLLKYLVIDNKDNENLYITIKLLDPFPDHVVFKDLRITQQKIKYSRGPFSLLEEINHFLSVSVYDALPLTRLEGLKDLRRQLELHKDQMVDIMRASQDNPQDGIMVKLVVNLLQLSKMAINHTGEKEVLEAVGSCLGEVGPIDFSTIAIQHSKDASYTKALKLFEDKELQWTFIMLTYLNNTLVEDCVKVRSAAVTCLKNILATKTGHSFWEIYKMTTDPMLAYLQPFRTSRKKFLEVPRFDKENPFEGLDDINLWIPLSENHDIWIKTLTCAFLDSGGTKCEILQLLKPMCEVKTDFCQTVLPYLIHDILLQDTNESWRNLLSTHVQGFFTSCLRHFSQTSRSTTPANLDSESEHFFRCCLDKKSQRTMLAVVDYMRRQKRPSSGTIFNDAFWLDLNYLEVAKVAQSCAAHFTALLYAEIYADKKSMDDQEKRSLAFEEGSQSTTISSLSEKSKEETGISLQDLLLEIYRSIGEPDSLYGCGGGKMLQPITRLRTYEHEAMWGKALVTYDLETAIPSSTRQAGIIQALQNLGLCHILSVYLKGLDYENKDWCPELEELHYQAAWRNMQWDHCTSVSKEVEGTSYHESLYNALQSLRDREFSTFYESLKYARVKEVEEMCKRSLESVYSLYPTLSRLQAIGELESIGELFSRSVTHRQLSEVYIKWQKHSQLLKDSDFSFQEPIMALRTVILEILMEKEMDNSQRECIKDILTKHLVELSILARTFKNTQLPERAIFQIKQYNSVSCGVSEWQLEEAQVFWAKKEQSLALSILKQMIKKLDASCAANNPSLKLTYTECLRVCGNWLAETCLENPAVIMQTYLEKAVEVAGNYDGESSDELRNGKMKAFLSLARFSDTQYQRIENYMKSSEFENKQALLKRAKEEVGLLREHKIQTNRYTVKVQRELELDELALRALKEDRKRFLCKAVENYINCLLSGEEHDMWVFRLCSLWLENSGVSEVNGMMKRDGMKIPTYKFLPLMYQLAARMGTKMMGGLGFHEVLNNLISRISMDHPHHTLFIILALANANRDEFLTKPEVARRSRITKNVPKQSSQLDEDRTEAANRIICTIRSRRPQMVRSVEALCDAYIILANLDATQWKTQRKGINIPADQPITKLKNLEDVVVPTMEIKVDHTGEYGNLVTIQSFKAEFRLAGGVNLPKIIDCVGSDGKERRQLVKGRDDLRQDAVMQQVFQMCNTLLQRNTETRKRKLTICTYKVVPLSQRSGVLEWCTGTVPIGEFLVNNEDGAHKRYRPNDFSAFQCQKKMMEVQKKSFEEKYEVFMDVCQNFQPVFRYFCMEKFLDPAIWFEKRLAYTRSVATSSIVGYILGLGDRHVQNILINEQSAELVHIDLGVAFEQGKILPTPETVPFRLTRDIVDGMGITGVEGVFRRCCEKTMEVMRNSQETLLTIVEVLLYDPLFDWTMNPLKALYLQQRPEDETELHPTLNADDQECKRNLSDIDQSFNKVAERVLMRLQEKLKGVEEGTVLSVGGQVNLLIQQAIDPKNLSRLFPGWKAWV
Outline: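 U2OS cells plated overnight at 6k cells/well (37 °C, 5% CO₂), then treated with compound titrations (0.3% DMSO) plus 100 μM etoposide for 60 min. Cells fixed in cold methanol and stained for phospho-KAP1 and total KAP1 using IRDye secondaries on a LI-COR Odyssey. IC50 is the mean of at least two experiments.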

[4] = target: T1, Serine-protein kinase ATM; test: Inhibition of full length recombinant FLAG-tagged human ATM assessed as decrease in p53 S15 phosphorylation using full length myc-tagged p53 as substrate incubated for 30 mins in presence of ATP by ELISA
Outline: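 Buffer was 25 mM HEPES pH 7.5 with MgCl₂, MnCl₂, Brij-35, glycerol, BSA and DTT (0.1% DMSO); reaction ran 30 min at 20 °C and was stopped with 70 mM EDTA. Product captured on anti-myc-coated plates and detected with anti-p53 pS15, HRP secondary and TMB, absorbance at 450 nm.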

[5] = Effective efflux ratio of apparent permeability across basolateral to apical over apical to basolateral side in MDCK-MDR1 cells assessed as efflux ratio after 1 hr by LC-MS/MS analysis; assay type: ADME, cell-based, Canis lupus familiaris; details: dog, mdck-mdr1, 1 h
Outline: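 MDCKII MDR1 and wild-type cells seeded at 2 × 10⁵ cells/well in Transwells, cultured 3 days. Test compounds 10 μM in HBSS with 25 mM HEPES pH 7.4, dosed apical or basolateral in duplicate, 1 h at 37 °C. Lucifer yellow monolayer check, wells above 100 nm/s rejected. LC–MS/MS read-out. ER = Papp B>A/A>B. EER = MDR1 ER over wild-type ER.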

[6] = Intrinsic clearance in C57Bl/6 mouse pooled liver microsomes at 1 uM measured up to 40 mins in presence of NADPH by LC-MS/MS analysis; assay type: ADME, Microsome; details: read-out: CLH
Outline: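 Reaction started with 1 mM NADPH. Sampled at 0, 5, 10, 20 and 40 min, quenched in acetonitrile with internal standard, and analysed by LC–MS/MS.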

Homo sapiens [7] = species: Homo sapiens; test: Selectivity ratio of Ki for full length recombinant GST-tagged VPS34 expressed in baculovirus expression system using PI/PS as substrate incubated for 60 mins in presence of ATP at Km concentration by luminescence assay to Ki for full length recombinant FLAG-tagged human ATM assessed as decrease in p53 S15 phosphorylation using full length myc-tagged p53 as substrate incubated for 30 mins in presence of ATP by ELISA
Outline: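 ADP-Glo luminescence read-out. ATM reaction: 0.75 nM enzyme, 25 nM myc-p53, 10 μM ATP, 30 min at 20 °C, p53 S15 phosphorylation by ELISA. Ki values are means of at least two experiments.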

[8] = target: Phosphatidylinositol 3-kinase catalytic subunit type 3 (Homo sapiens, UniProt Q8NEB9); test: Inhibition of full length recombinant GST-tagged human VPS34 expressed in baculovirus expression system using PI/PS as substrate incubated for 60 mins in presence of ATP at Km concentration by luminescence assay
Sequence of Phosphatidylinositol 3-kinase catalytic subunit type 3 (Q8NEB9 whole entry): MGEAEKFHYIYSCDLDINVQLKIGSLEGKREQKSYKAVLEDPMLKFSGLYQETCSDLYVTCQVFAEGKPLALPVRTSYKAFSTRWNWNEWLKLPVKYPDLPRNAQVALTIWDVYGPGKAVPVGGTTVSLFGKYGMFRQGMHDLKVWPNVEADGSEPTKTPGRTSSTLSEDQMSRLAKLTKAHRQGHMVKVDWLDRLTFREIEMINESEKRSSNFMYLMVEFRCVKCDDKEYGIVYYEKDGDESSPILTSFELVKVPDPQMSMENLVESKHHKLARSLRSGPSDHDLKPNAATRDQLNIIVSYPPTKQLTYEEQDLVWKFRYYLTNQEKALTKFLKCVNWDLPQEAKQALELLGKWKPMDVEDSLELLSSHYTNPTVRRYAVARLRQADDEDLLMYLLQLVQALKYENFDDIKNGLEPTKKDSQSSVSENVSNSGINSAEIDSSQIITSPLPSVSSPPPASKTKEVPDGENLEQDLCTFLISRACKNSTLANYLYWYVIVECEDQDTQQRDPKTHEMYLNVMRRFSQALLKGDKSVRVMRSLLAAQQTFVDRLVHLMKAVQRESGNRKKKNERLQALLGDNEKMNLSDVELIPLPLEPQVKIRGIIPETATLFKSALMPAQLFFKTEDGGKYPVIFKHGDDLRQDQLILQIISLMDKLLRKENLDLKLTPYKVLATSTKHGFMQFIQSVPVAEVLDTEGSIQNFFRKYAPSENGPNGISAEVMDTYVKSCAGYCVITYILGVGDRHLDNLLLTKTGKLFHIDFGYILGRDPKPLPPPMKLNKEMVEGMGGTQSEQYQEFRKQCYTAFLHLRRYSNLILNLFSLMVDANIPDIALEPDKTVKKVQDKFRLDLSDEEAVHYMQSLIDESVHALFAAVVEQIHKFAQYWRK

[9] = target: Serine/threonine-protein kinase ATR (Homo sapiens, UniProt Q13535); test: Inhibition of ATR in human HT-29 cells assessed as reduction in CHK1 phosphorylation incubated for 4 hrs; assay type: cell-based
Outline: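 HT29 cells seeded at 25k/well overnight, then treated with compound titrations (0.3% DMSO) plus 10 μM gemcitabine for 4 h. Cells fixed in paraformaldehyde, permeabilized with Triton-X, and stained for phospho-Chk1 and total Chk1 using LI-COR IRDye detection. Ratio normalized to DMSO and 30 μM AZ-20 controls. IC50 is the mean of at least two experiments.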

Homo sapiens [10] = species: Homo sapiens; test: Selectivity ratio of Ki for DNA-PK isolated from human HeLa nuclear extract using full length His-tagged p53 as substrate measured after 75 mins in presence of ATP by HTRF assay to Ki for full length recombinant FLAG-tagged human ATM assessed as decrease in p53 S15 phosphorylation using full length myc-tagged p53 as substrate incubated for 30 mins in presence of ATP by ELISA
Outline: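 HTRF detection of p53 S15 phosphorylation. ATM reaction: 0.75 nM enzyme, 25 nM myc-p53, 10 μM ATP, 30 min at 20 °C, anti-myc capture ELISA. Ki values are means of at least two experiments.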

[11] = Half life in C57Bl/6 mouse at 2 mg/kg, iv administered as single dose; assay type: ADME, organism-based; details: in vivo
Outline: (§1)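 Male C57BL/6 mice given a slow tail-vein bolus of a 0.4 mg/mL solution in 10:40:50 DMSO/PEG/H₂O, at 2 mg/kg (5 mL/kg) or 0.8 mg/kg (2 mL/kg). Plasma and brain sampled over 8 h, n = 3 per time point, and measured by LC–MS/MS. Noncompartmental analysis on mean concentrations with linear-trapezoidal AUC. Kp is the brain/plasma AUC ratio of total concentrations; Kpuu uses free concentrations, corrected by equilibrium-dialysis plasma and brain binding.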

[12] = Unbound brain-to-plasma concentration ratio in C57Bl/6 mouse at 2 mg/kg, iv administered as single dose; assay type: ADME, organism-based; details: brain and plasma, read-out: K(p,uu,brain); outline: as §1
[13] = Volume of distribution at steady state in C57Bl/6 mouse at 2 mg/kg, iv administered as single dose; assay type: ADME, organism-based; details: in vivo, read-out: Vdss; outline: as §1
[14] = target: DNA-dependent protein kinase catalytic subunit (Homo sapiens, UniProt P78527); test: Inhibition of DNA-PK isolated from human HeLa nuclear extract using full length His-tagged p53 as substrate measured after 75 mins in presence of ATP by HTRF assay; assay type: subcellular, Nucleus
Outline: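 Buffer was 50 mM HEPES pH 7.5, 5 mM MgCl₂, 0.01% Brij35, 1 mM DTT and 1 μg/mL sheared calf thymus DNA; reaction ran 75 min at 20 °C. Stopped with d2-anti-6HIS and cryptate anti-phospho-p53 antibodies in KF/EDTA buffer. Read at 665/620 nm after 7 h.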

[15] = Clearance in C57Bl/6 mouse at 2 mg/kg, iv administered as single dose; assay type: ADME, organism-based; details: in vivo; outline: as §1
[16] = Brain to plasma permeability coefficient, Kp in C57Bl/6 mouse at 2 mg/kg, iv administered as single dose; assay type: ADME, organism-based; details: brain and plasma; outline: as §1
[17] = target: Serine/threonine-protein kinase mTOR (Homo sapiens, UniProt P42345); test: Binding affinity to mTOR (unknown origin)

Papp A→B at 1 h [1] | solubility kinetic at 2 h [2] | IC50 [3] | Ki [4] | Ratio [5] | CLint scaled at 1 µM [6] | Ratio Ki (Homo sapiens [7]) | Ki [8] | Structure (SMILES) | IC50 [9] | Ratio Ki (Homo sapiens [10]) | half-life [11] | Kp uu [12] | Vd [13] | Ki [14] | clearance [15] | Kp [16] | Kd [17]
31.9 ×10⁻⁶ cm/s | 72 µg/mL (≈ 195 µM) | 3500 nM | 23 nM | 12 | < 65 mL/min/kg | – | – | CO[C@@H]1CCN(c2cc(N3CCOCC3)cc(=O)[nH]2)[C@H]1Cc1ccccc1 | – | – | – | – | – | – | – | – | –
– | 59 µg/mL (≈ 167 µM) | – | – | – | – | – | 170 nM | O=c1cc(N2CCOCC2)cc(N2CCCC[C@@H]2Cc2ccccc2)[nH]1 | 8000 nM | – | – | – | – | – | – | – | –
59.9 ×10⁻⁶ cm/s | > 68 µg/mL | – | 6 nM | 4.8 | 115 mL/min/kg | 1 | 9 nM | O=c1cc(N2CCOCC2)cc(N2CCC[C@@H]2Cc2ccccc2)[nH]1 | – | – | – | – | – | – | – | – | –
75.2 ×10⁻⁶ cm/s | 65 µg/mL (≈ 173 µM) | – | 6 nM | 2.6 | < 65 mL/min/kg | 6.5 | 39 nM | O=c1cc(N2CCOCC2)cc(N2CCC(F)(F)[C@@H]2Cc2ccccc2)[nH]1 | – | – | – | – | – | – | – | – | –
58.1 ×10⁻⁶ cm/s | 48 µg/mL (≈ 130 µM) | 200 nM | 0.1 nM | 3.1 | 287 mL/min/kg | 80 | 8 nM | O=c1cc(N2CCOCC2)nc(N2CCCCC[C@@H]2Cc2ccccc2)[nH]1 | – | – | – | – | – | – | – | – | –

Structure (SMILES) | Papp A→B at 1 h [1] | solubility kinetic at 2 h [2] | IC50 [3] | Ki [4] | Ratio [5] | CLint scaled at 1 µM [6] | Ratio Ki (Homo sapiens [7]) | Ki [8] | IC50 [9] | Ratio Ki (Homo sapiens [10]) | half-life [11] | Kp uu [12] | Vd [13] | Ki [14] | clearance [15] | Kp [16] | Kd [17]
O=c1cc(N2CCOCC2)cc(N2C[C@@H]3C[C@@H]3[C@@H]2Cc2ccccc2)[nH]1 | 81.2 ×10⁻⁶ cm/s | 52 µg/mL (≈ 148 µM) | 150 nM | 0.3 nM | 2.9 | 177 mL/min/kg | 13 | 4 nM | – | – | – | – | – | – | – | – | –
O=c1cc(N2CCOCC2)cc(N2C[C@H]3C[C@H]3[C@@H]2Cc2ccccc2)[nH]1 | 65.7 ×10⁻⁶ cm/s | 59 µg/mL (≈ 168 µM) | – | 2 nM | 6.7 | < 75 mL/min/kg | 49 | 98 nM | > 30000 nM | 80 | 2.4 h | 0.12 | 4.7 L/kg | 160 nM | 33.3 mL/min/kg | 0.23 | 4600 nM
